Hits are enriched below; roughly 2.6% of the tested compounds scored in any of these assays.
SENP1 inh = blocks the human SENP1 SUMO protease catalytic domain. 0.21% of 360,000 active. recombinant SENP1 catalytic domain, CyPet-SUMO1-YPet FRET cleavage. AID 624204. inhibition, % at 10 µM;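 active = inhibition at least 30% at 10 µM, raw YFP signal under a set limit, fluorescence ratio 0.5 to 1.5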;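 note: 0% = enzyme with DMSO and 100% = no enzyme wells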
Target sequence (Q9P0U3 419-644 limits assumed): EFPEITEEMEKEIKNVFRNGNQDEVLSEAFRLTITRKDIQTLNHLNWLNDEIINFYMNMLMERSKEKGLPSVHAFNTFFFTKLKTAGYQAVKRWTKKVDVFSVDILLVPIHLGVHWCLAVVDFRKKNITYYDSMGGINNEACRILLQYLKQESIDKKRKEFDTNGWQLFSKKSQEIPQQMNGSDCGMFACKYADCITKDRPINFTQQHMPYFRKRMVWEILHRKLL
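System: Recombinant human SENP1 catalytic domain, His6-tagged | Incubation: Enzyme reaction for 50 min at room temperature, dark | Medium: Tris pH 8 with BME, BSA, NP40 and catalase | Also added: 25 nM SUMO1 FRET substrate | Compound: 10 µM single point, 0.5% DMSO | Measured by: FRET fluorescence in CFP and YFP emission channels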
SENP8 block-1 = inhibitors of human SENP8 protease | Q96LD8 | recombinant SENP8, Nedd8 substrate fluorescence | inhibition, % at 20 µM | 0.64% of 360,000 active | AID 602440; in the data active = inhibition mostly above about 40%, no sharp cut-off; inactive = mostly below about 27%
Target sequence (Q96LD8 whole entry, looked up): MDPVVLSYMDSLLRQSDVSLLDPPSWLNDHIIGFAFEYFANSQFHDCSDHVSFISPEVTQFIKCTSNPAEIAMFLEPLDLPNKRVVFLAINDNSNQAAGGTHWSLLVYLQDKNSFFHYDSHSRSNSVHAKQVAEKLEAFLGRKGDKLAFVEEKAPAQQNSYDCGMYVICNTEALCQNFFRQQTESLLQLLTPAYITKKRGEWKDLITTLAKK
SENP8 block-2 = SENP8 protease inhibition; Q96LD8; purified SENP8, Z-RLRGG-aminoluciferin cleavage, luminescence; inhibition, % at 10 µM; 1.2% of 330,000 active; AID 2540; in the data active = inhibition above about 50%
Platelet DG rel = platelet dense granule release activity | human platelet-rich plasma, SFLLRN dense granule ATP release, luminescence | inhibition, %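 (compounds screened at 7.5 µM in platelet-rich plasma)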 | 0.22% of 300,000 active | AID 1663;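 active = mean replicate score, as percent of positive control, at or above 50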
SENP6 inh = inhibitors of human SENP6 protease; Q9GZR1; Recombinant SENP6 catalytic domain, aminoluciferin luminescence; inhibition, % at 10 µM; 1.8% of 330,000 active; AID 2599;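 active = inhibition above about 50% at the single tested dose, limit read from the data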;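 note: plate controls were DMSO wells with enzyme for no effect and DMSO wells lacking enzyme for full effect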
SENP7 block = blocks the human protease SENP7; Q9BQF6; recombinant SENP7, Z-RLRGG-aminoluciferin luminescence, 40 min; inhibition, % at 5 µM; 1.5% of 330,000 active;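 active = inhibition above about 50% at the single test dose, limit read from the data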;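 note: plate controls were DMSO with enzyme for no effect and no enzyme buffer wells for full effect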
SENP8 conf = confirmation of human SENP8 protease inhibitors | shares compounds with SENP7 block | Recombinant SENP8, Z-RLRGG-aminoluciferin luminescence, 60 min | inhibition, % at 12.5 µM | 40% of 6,200 active;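 active = mean inhibition across replicates above about 50%, limit read from the data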
SENP6 conf = human SENP6 inhibition, confirmed | shares compounds with SENP7 block | recombinant SENP6, Z-RLRGG-aminoluciferin luminescence | inhibition, % at 12.5 µM | 58% of 6,200 active | AID 488915
SENP7 confirm = human SENP7 inhibition, confirmed | shares compounds with SENP7 block | recombinant SENP7, Z-RLRGG-aminoluciferin luminescence, 40 min | inhibition, % at 12.5 µM | 69% of 6,200 active
Casp3 SENP sel = selectivity test for SENP inhibitors: human caspase-3 inhibition | shares compounds with SENP7 block | purified caspase-3, Z-DEVD-aminoluciferin luminescence, 60 min | inhibition, % at 12.5 µM | 60% of 6,200 active;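 active = mean inhibition above about 50%, limit read from the data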;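 note: plate controls were enzyme with DMSO for no effect and wells without caspase-3 for full effect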
Target sequence (P42574 28-227 limits assumed): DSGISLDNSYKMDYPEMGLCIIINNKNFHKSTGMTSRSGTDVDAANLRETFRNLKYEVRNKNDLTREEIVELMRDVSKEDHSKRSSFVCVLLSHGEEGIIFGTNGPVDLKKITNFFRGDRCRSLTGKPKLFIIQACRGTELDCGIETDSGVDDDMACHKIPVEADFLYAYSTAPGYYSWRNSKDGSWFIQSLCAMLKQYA
SENP luc ctr = luminescence interference (SENP counter-screen). shares compounds with SENP7 block. Pre-incubated SENP8/Z-RLRGG-aminoluciferin, luciferase luminescence interference. inhibition, % at 12.5 µM. 39% of 6,200 active;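 active = mean inhibition above about 50% when retested at one dose, limit read from the data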;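 note: plate controls were DMSO wells with completed reaction for no effect and substrate without enzyme for full effect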
* hit, by the source's call; x = not tested or not shown.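 Rule for the calls, unless noted: active = mean inhibition above about 50% in the one-dose retest (limit read from the data); inactive = the rest.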

SMILES | SENP1 inh | SENP8 block-1 | SENP8 block-2 | Platelet DG rel | SENP6 inh | SENP7 block | SENP8 conf | SENP6 conf | SENP7 confirm | Casp3 SENP sel | SENP luc ctr
Cc1ccc(C(=O)/C=C/c2cn(CN3CCN(C)CC3)c3ccccc23)cc1 | -22.6 | -278.9 | -11.1 | 0.9 | 11.9 | -4.0 | x | x | x | x | x
Cc1ccc(/C=C(\C#N)c2nc3ccccc3[nH]2)s1 | -24.8 | -22.4 | 13.5 | -17.6 | 22.6 | 84.0* | 40.0 | 30.7 | 92.9* | 73.9* | 60.9*
C/C=C1\NC(=O)[C@H](C)NC(=O)[C@@H](NC(=O)[C@@H](Cc2ccc(O)cc2)NC(=O)[C@@H](NC(=O)/C(C)=C/C)C(C)C)[C@@H](C)OC(=O)[C@H](CCCCc2ccc(O)cc2)NC(=O)[C@@H](CCC(=O)OC)NC1=O | 7.2 | 22.5 | x | x | x | x | x | x | x | x | x
CCCNc1c(NS(=O)(=O)c2ccc(C)cc2C)c(=O)oc2ccccc12 | 0.2 | -12.6 | -3.3 | -0.4 | 5.0 | 2.0 | x | x | x | x | x
NC(=O)c1ccsc1NC(=O)c1ccc(S(=O)(=O)N2CCCCC2)cc1 | 3.3 | -20.6 | 57.8* | 17.8 | 66.7* | 49.7 | 56.8* | 71.9* | 91.7* | 55.8* | 22.8
Cc1ccccc1-c1cc2c(nn1)-c1ccccc1C2=O | 1.6 | 105.3* | 96.4* | 4.9 | 99.7* | 98.5* | 82.7* | 98.8* | 101.5* | 97.7* | 56.4*
CCOc1cc(CN2CCC(N3CCC(C(=O)NC4CC4)CC3)CC2)ccc1O | 0.6 | 12.7 | x | x | x | x | x | x | x | x | x
O=[N+]([O-])c1ccc(-c2ccc(C=Nc3cccc4ccccc34)o2)cc1 | 0.5 | -285.2 | 44.8 | -4.0 | 83.2* | 52.2* | -4.9 | 2.2 | 4.2 | 8.1 | -1.7
C(=N\Nc1nc2ccccc2s1)/c1cccs1 | 0.2 | -43.8 | 89.3* | -0.8 | 95.2* | 92.8* | 36.8 | 87.5* | 99.7* | 71.3* | 81.5*
O=C(Nc1ccc([N+](=O)[O-])cc1)OC1CCS(=O)(=O)C1 (stereo not drawn) | 0.4 | 19.0 | x | x | x | x | x | x | x | x | x
COc1ccc(-c2csc(NC(=O)c3ccco3)n2)cc1 | -4.1 | -55.3 | 28.2 | 0.0 | 55.9* | 24.7 | 43.2 | 37.8 | 74.9* | 31.9 | 29.8
O=S(=O)(c1ccc(Cl)c(NC(=S)Nc2cccc(O)c2)c1)N1CCOCC1 | 2.5 | 13.2 | -7.1 | 2.2 | 9.6 | 5.0 | x | x | x | x | x
O=C(OCc1ccccc1)N1CCC2CC1c1ccc(Cl)cc12 (stereo not drawn) | -0.3 | 12.5 | x | x | x | x | x | x | x | x | x
Cc1nc2cc(NCc3nc4ccccc4n3Cc3ccccc3)ccc2n1C | -17.7 | -36.6 | 27.4 | 5.9 | 42.0 | -0.9 | x | x | x | x | x
C=CCN1CCN(C(=O)c2cc3c(s2)CCCC3)CC1 | -0.1 | 3.3 | 4.0 | 2.4 | -1.5 | -2.1 | x | x | x | x | x
CCCc1cc(C(=O)Nc2ccc(F)c(Cl)c2)no1 | 0.7 | 11.5 | 90.4* | 6.1 | 92.9* | 92.6* | 91.5* | 92.7* | 99.6* | 89.1* | 82.2*
O=C(NCC(=O)N1CCN(Cc2ccccc2)CC1)c1ccccc1Cl | 0.2 | 0.5 | x | x | x | x | x | x | x | x | x
S=c1nc(C2COc3ccccc3O2)[nH][nH]1 (stereo not drawn) | 1.8 | -1.0 | -1.7 | -9.4 | -9.9 | -1.6 | x | x | x | x | x
Clc1cccc(Cl)c1C1Nc2cccc3cccc(c23)N1 | 7.3 | -5.5 | 14.1 | 11.1 | 42.4 | 8.2 | x | x | x | x | x
O=C(CSc1ncnc2ccccc12)c1cccs1 | -176.3 | 2.2 | 8.4 | 1.6 | -65.6 | 55.9* | 30.1 | 51.8* | 87.4* | 26.9 | 7.2
COc1ccc(-n2c(O)c(/C=N/NS(=O)(=O)c3cccc([N+](=O)[O-])c3)c3ccccc3c2=O)cc1OC | -15.1 | -399.7 | 9.5 | -2.8 | 52.8* | 24.8 | 9.7 | 19.3 | -4.6 | 0.1 | 0.1
O=C1c2ccccc2C(=O)N1CCOc1ccccc1Cl | 0.6 | 8.9 | 37.4 | -2.3 | 51.5* | 59.0* | 31.7 | 47.9 | 78.4* | 47.3 | 56.5*
COc1ccc([C@H]2CC(=O)C[C@@H](CCn3cc(-c4nccn4C)nn3)O2)cc1 | 2.2 | 6.5 | x | x | x | x | x | x | x | x | x
COc1cccc(N2CC(C(=O)Nc3nnc(SCC(=O)Nc4ccc(NC(C)=O)cc4)s3)CC2=O)c1 (stereo not drawn) | -1.3 | 7.6 | 1.8 | 16.1 | 0.0 | -1.0 | x | x | x | x | x
CCNc1c(NC(=O)c2cccs2)c(=O)oc2ccccc12 | -0.7 | 13.3 | -5.2 | 5.0 | 12.1 | -0.6 | x | x | x | x | x
SMILES | SENP1 inh | SENP8 block-1 | SENP8 block-2 | Platelet DG rel | SENP6 inh | SENP7 block | SENP8 conf | SENP6 conf | SENP7 confirm | Casp3 SENP sel | SENP luc ctr
Cc1ccc2nc(NC(=O)c3ccco3)sc2c1 | -1.5 | -151.4 | 93.2* | 21.9 | 92.3* | 95.7* | 4.8 | 94.5* | 100.6* | 91.9* | 58.3*
Fc1ccccc1/C=C/c1ccc2ccccc2n1 | -0.7 | -88.9 | 95.5* | 41.9 | 10.7 | 100.4* | 99.8* | 100.9* | 103.7* | 98.8* | 99.4*
Cc1cc(C)c2oc(-c3cccc(N)c3)nc2c1 | 0.0 | -446.5 | 7.1 | -8.1 | 33.8 | 21.1 | x | x | x | x | x
COc1ccc(OC)c(NC(=O)c2cc3n(n2)C(C(F)(F)F)CC(c2ccc4c(c2)OCO4)N3)c1 (stereo not drawn) | 2.1 | 17.9 | 0.9 | -0.4 | 25.9 | 14.2 | x | x | x | x | x
COc1ccc(C(=O)Nc2ccc3c(c2)OCCO3)cc1Br | 1.8 | 11.3 | 56.1* | -5.3 | 72.3* | 61.5* | 7.8 | 4.8 | 79.8* | 53.8* | -0.9
Cc1cc2nc(-c3ccc[nH]c3=O)[nH]c2cc1C | -73.4 | -286.1 | 92.0* | 51.7* | 94.7* | 97.4* | 96.3* | 96.8* | 102.3* | 97.9* | 81.6*
COC(=O)c1ccc(COc2ccc3c(C)c(C)c(=O)oc3c2)o1 | -2.3 | -275.8 | 53.9* | -4.3 | 39.2 | 29.8 | 10.8 | 9.6 | 4.4 | -0.2 | 1.5
Cc1c(C)c2ccc(OCc3ccc(C(=O)O)o3)c(C)c2oc1=O | -1.5 | -298.7 | 65.2* | -4.1 | 77.0* | 50.4* | 8.9 | 66.0* | 79.4* | 16.4 | 56.6*
O=C(Oc1ccc(/C=N/Nc2ccccc2)cc1)c1ccccc1 | 2.7 | 17.3 | -9.9 | 2.4 | -13.3 | -0.7 | x | x | x | x | x
COc1ccc(C(=O)Nc2nc3ccccc3s2)cc1 | 3.6 | -27.5 | 89.4* | 6.1 | 95.5* | 93.3* | -8.6 | 94.5* | 101.4* | 87.5* | 84.6*
Cn1cc(/C=C/C(=O)c2ccccc2)c2ccccc21 | -37.8 | -251.6 | 63.4* | 5.4 | 69.4* | 78.8* | 5.8 | 73.7* | 88.7* | 44.7 | 42.7
CCOC(=O)Cn1c(C(F)(F)F)nc2nc(Cl)c(Cl)nc21 | -29.5 | -189.8 | x | x | x | x | x | x | x | x | x
CN(C)c1ccc(N=Cc2ccco2)cc1 | -1.2 | 17.4 | -14.4 | x | 5.7 | 3.7 | x | x | x | x | x

Screens as filed in PubChem.
